Tests used:
[1] = target: Metabotropic glutamate receptor 6 (Rattus norvegicus, UniProt P35349); experiment: Effect on Metabotropic glutamate receptor 6
How it was run: (§1)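 Stably transfected CHO cells (mGlu3, mGlu4a or mGlu6) incubated 10 min in PBS with ligand, 10 μM forskolin and 1 mM IBMX. cAMP measured by RIA; agonism taken as percent decrease of forskolin-induced cAMP versus control. For antagonism, 20 min preincubation with ligand in PBS/1 mM IBMX, then 10 min with ligand plus 30 μM (S)-Glu, forskolin and IBMX. EC50 ± SEM from at least two independent experiments in triplicate.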

[2] = target: Metabotropic glutamate receptor 4 (Rattus norvegicus, UniProt P31423); experiment: Effect on Metabotropic glutamate receptor 4; how it was run: as §1
Metabotropic glutamate receptor 4, sequence (P31423 whole entry): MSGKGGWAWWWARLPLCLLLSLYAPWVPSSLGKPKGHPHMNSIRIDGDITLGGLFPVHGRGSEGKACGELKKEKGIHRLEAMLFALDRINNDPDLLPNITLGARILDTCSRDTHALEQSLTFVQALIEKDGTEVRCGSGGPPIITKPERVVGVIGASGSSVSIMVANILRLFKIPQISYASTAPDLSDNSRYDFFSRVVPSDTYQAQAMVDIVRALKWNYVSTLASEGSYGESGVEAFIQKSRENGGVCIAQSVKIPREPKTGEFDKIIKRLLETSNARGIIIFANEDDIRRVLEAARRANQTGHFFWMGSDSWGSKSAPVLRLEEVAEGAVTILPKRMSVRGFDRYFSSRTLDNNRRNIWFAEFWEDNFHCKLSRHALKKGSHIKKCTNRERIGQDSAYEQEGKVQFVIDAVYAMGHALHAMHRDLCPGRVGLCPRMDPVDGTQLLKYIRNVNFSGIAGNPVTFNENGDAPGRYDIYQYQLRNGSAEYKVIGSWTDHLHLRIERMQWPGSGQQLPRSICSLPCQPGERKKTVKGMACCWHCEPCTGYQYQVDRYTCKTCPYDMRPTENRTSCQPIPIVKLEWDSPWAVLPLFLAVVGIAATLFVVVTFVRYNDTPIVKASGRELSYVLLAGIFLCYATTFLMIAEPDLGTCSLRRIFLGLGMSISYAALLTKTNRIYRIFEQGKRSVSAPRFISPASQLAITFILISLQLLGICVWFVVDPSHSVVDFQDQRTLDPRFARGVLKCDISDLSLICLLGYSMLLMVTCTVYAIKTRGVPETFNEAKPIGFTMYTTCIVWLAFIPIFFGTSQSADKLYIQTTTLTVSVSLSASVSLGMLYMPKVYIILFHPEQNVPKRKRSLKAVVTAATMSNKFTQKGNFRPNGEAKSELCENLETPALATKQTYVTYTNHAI

[3] = target: Metabotropic glutamate receptor 1 (Rattus norvegicus, UniProt P23385); experiment: Effect on Metabotropic glutamate receptor 1
How it was run: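 CHO cells stably expressing mGlu1a, plated two days before assay and labelled with [3H]inositol (2 μCi/mL) for 24 h. Ligand given in PBS–LiCl for 20 min; read-out is 3H mono-, bis- and tris-inositol phosphates separated by ion exchange, expressed as fold increase over control. For antagonism, a 20 min ligand preincubation was followed by ligand plus 30 μM (S)-Glu. At least two experiments, each in triplicate.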

[4] = target: Metabotropic glutamate receptor 2 (Rattus norvegicus, UniProt P31421); experiment: Effect on Metabotropic glutamate receptor 2
Metabotropic glutamate receptor 2, sequence (P31421 whole entry): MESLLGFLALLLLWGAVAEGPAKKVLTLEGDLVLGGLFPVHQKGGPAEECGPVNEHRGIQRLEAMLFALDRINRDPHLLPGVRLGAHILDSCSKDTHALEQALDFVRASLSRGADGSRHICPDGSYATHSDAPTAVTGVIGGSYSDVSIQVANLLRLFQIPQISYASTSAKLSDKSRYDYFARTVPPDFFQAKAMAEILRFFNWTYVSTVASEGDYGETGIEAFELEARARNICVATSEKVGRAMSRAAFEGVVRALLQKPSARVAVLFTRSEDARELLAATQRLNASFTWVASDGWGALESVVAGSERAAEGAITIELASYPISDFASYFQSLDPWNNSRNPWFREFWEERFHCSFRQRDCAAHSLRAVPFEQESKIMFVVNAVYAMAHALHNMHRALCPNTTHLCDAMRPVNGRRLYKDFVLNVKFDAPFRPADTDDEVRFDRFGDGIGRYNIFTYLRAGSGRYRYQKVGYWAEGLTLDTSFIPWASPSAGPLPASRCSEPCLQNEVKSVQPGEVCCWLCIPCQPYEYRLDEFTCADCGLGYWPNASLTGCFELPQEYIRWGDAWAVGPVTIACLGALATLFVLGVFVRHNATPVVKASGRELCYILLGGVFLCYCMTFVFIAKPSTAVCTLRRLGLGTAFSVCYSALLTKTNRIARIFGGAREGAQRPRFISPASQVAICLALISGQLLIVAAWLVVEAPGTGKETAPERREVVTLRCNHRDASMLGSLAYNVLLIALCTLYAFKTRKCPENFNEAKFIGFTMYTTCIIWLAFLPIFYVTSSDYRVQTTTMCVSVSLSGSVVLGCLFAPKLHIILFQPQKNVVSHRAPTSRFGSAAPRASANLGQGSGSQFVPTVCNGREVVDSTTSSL
How it was run: (§2)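 Stably transfected CHO cells grown in DMEM with 2 mM glutamine, 1% proline and 10% dialyzed FCS, at 37 °C in 5% CO2. Cells seeded 2 days before assay. Ligand tested at 1 mM, both alone and with 30 μM (S)-Glu. Each experiment run at least twice in triplicate.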

[5] = target: Metabotropic glutamate receptor 3 (Rattus norvegicus, UniProt P31422); experiment: Effect on Metabotropic glutamate receptor 3; how it was run: as §1
Metabotropic glutamate receptor 3, sequence (P31422 whole entry): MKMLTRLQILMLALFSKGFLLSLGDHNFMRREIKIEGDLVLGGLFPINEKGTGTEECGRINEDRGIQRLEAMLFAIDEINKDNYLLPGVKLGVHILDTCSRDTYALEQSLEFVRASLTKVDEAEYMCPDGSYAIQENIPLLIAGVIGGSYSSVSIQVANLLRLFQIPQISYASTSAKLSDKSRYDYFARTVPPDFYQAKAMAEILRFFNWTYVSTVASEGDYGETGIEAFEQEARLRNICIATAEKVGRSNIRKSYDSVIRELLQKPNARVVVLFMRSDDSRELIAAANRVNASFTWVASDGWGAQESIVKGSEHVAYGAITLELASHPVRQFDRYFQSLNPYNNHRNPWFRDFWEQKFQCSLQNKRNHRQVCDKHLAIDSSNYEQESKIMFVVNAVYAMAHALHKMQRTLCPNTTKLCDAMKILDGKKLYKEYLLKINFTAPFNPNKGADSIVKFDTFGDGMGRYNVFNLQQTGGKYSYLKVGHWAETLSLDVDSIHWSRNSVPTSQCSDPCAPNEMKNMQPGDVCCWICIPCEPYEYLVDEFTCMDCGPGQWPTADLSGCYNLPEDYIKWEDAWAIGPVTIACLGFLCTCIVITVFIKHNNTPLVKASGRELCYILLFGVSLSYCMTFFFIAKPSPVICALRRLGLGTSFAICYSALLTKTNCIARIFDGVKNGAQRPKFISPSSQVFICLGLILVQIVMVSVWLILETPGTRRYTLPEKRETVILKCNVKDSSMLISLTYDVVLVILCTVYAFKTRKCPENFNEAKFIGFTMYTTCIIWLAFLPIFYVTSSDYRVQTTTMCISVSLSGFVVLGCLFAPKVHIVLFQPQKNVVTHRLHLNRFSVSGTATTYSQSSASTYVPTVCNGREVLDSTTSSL

[6] = target: Metabotropic glutamate receptor 7 (Rattus norvegicus, UniProt P35400); experiment: Effect on Metabotropic glutamate receptor 7
Metabotropic glutamate receptor 7, sequence (P35400 whole entry): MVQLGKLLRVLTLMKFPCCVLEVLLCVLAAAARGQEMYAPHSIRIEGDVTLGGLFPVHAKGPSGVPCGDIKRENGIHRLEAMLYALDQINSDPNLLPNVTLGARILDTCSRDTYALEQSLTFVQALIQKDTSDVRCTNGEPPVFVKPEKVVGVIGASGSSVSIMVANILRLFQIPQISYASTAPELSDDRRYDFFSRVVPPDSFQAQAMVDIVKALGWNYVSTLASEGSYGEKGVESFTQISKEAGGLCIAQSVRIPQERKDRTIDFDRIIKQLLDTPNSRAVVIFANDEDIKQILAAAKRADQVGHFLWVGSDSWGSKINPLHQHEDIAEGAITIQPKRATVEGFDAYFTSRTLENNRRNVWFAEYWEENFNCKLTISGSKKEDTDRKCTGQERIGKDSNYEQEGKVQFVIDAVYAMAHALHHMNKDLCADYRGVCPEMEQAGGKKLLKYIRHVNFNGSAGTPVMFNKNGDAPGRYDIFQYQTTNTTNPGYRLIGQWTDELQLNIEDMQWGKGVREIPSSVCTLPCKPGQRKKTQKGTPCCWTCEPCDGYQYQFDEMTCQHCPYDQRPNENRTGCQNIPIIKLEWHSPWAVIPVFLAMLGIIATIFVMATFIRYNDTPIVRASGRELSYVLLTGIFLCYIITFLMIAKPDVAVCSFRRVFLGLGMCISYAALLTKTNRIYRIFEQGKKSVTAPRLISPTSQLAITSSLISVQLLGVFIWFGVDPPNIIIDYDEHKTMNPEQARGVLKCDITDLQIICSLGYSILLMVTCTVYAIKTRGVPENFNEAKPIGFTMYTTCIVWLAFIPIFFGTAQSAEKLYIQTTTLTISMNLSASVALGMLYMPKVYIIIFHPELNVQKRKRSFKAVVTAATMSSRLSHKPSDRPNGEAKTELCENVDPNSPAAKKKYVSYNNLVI
How it was run: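 mGlu7-expressing CHO cells run in the forskolin (10 μM)/IBMX (1 mM) cAMP assay for 10 min, with cAMP measured by RIA as percent inhibition. Test ligand at 10 mM. For antagonism, 20 min preincubation, then ligand plus 1 mM (S)-AP4 as the agonist. Run at least twice in triplicate.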

[7] = target: Metabotropic glutamate receptor 5 (Rattus norvegicus, UniProt P31424); experiment: Effect on Metabotropic glutamate receptor 5; how it was run: as §2
Metabotropic glutamate receptor 5, sequence (P31424 whole entry): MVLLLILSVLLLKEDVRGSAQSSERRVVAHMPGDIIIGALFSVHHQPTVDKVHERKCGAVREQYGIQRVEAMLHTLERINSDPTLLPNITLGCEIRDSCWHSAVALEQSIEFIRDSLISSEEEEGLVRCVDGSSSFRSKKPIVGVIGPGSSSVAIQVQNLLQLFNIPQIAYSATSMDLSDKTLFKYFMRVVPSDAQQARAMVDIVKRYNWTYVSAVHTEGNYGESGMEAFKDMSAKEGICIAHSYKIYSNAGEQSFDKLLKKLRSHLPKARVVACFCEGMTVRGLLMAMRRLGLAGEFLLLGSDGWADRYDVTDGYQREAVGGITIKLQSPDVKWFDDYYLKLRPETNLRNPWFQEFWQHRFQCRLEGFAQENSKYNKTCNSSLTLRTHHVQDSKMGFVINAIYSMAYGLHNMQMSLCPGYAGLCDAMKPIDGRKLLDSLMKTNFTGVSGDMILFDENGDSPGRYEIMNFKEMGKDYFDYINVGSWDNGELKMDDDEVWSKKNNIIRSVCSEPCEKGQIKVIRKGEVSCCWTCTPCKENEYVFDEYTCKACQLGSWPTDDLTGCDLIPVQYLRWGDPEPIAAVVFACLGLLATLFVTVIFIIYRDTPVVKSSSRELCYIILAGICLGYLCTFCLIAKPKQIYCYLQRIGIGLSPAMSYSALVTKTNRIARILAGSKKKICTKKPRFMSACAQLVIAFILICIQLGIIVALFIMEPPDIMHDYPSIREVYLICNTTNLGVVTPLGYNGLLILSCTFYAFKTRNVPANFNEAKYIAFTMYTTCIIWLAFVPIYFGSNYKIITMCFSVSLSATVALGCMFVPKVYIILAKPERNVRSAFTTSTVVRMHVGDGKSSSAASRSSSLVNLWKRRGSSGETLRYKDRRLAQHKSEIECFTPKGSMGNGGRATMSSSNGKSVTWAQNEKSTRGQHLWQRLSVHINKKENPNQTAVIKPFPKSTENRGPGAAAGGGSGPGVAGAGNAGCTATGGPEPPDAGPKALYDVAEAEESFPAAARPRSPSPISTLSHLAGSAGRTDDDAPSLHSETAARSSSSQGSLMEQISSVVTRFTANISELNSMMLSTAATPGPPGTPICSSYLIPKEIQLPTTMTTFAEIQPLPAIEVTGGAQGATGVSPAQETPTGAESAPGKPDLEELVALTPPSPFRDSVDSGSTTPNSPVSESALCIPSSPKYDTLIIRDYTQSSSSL

[8] = target: Glutamate NMDA receptor; experiment: Inhibitory activity against N-methyl-D-aspartate glutamate receptor; format: protein-complex assay

In the case of N[C@@H](CCCC(=O)O)C(=O)O [(S)-2-AMINOADIPIC ACID], the EC50 [1] is reported as 140 µM, the EC50 [2] is reported as > 3000 µM and the EC50 [3] is reported as > 1000 µM. It also gave an EC50 [4] of 35 µM.

For Cc1onc(O)c1CC[C@H](N)C(=O)O, the EC50 [5] was > 1000 µM, the EC50 [1] was 58 µM and the EC50 [2] was > 1000 µM. The EC50 [6] was > 5000 µM, the EC50 [3] was > 1000 µM and the EC50 [4] was > 1000 µM. The EC50 [7] was > 1000 µM.

N[C@H](CCCC(=O)O)C(=O)O was tested, and the EC50 [1] was > 1000 µM, the EC50 [3] was > 1000 µM and the EC50 [4] was > 1000 µM.

For Cc1o[nH]c(=O)c1CC[C@@H](N)C(=O)O, the IC50 [8] was 131 µM, the EC50 [5] was > 1000 µM and the EC50 [1] was > 1000 µM. The EC50 [2] was > 1000 µM, the EC50 [6] was > 5000 µM and the EC50 [3] was > 1000 µM. The EC50 [4] was > 1000 µM and the EC50 [7] was > 1000 µM.

In the case of Cc1onc(O)c1CCC(N)C(=O)O (stereo not given), the EC50 [1] is reported as 82 µM, the EC50 [2] is reported as > 3000 µM and the EC50 [3] is reported as > 1000 µM. The EC50 [4] was > 1000 µM.

In the case of N[C@H](CCC(=O)O)C(=O)O [D-GLUTAMATE], the EC50 [5] is reported as 9 µM, the EC50 [2] is reported as 12 µM and the EC50 [6] is reported as 5400 µM.

For N[C@@H](CCP(=O)(O)O)C(=O)O, the EC50 [1] was 0.57 µM, the EC50 [2] was 0.91 µM and the EC50 [6] was 252 µM. The EC50 [3] was 1000 µM, the EC50 [4] was 1000 µM and the EC50 [7] was > 1000 µM.

Reference: ChEMBL document CHEMBL1130227, “(S)-homo-AMPA, a specific agonist at the mGlu6 subtype of metabotropic glutamic acid receptors” (J Med Chem, 1997)
